Assay outcomes deposited in PubChem by Broad Institute.
This is a sample that favours compounds with a hit; in the whole collection about 2.6% have one here.
E-sel inducer: E-selectin induction in HUVECs, primary screen, imaging, HUVEC, immunofluorescence imaging, single point | P16581 | normalized: neutral wells 0, TNF-alpha wells 100 | activation, % at 7.58 µM | 260,000 compounds, 0.37% hits | AID 686992, 2013;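 active = mean E-selectin-positive cell signal at least 10% of the positive control, reached in at least 60% of replicates, without over 20% cell loss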
Target sequence (P16581 whole entry, looked up): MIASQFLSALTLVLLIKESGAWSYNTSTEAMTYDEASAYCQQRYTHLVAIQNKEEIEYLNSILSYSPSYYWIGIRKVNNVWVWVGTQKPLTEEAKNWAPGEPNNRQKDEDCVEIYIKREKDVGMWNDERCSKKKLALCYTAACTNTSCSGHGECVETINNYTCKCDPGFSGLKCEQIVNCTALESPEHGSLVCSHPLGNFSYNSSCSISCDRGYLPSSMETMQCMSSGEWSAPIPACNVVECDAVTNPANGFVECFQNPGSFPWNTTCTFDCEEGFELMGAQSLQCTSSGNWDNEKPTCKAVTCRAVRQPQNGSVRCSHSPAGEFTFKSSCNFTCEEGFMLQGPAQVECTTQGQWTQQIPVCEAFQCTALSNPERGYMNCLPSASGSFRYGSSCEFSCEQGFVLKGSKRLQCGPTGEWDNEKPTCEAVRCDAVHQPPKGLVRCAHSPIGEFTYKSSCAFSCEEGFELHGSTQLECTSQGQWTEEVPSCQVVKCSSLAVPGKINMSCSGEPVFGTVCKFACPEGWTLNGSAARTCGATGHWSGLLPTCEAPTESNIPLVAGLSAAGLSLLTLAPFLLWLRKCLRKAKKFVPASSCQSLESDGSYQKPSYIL
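material = human umbilical vein endothelial cells (HUVEC), E-selectin induction | quantity = 3,000 cells/well | medium = EGM-2 growth medium on 0.1% gelatin-coated wells | technique = immunofluorescence imaging | read-out basis = % PE-positive cells | control set = TNF-alpha positive control, DMSO neutral control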
INS-1E GSIS act: GLuc luminescence reporter in INS-1E cells, primary screen for activators of glucose-dependent secretion of insulin. 370,000 compounds, 0.61% hits. activation, % at 16.6 µM. INS-1E GLuc reporter insulin secretion, 2-3 h. AID 743287, 2014;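 active = lowest replicate activation of at least 40%, so every replicate reaches that level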;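 also: 0% = median of neutral control wells and 100% = median of IBMX positive control wells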
AF4-AF9 inh: inhibitors of AF4 peptide binding to AF9, primary screen, biochemical, AlphaScreen, biotin-AF4 peptide, FLAG-AF9, single point; Protein AF-9 (Homo sapiens), P42568; inhibition, % at 10 µM; 350,000 compounds, 0.47% hits; AID 651704, 2012;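 active = every replicate reaching a set inhibition limit, whatever the replicate mean, cut at about 25% in these data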;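 also: 0% = plate neutral control median and 100% = total signal loss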
RAD52 anneal inh: RAD52 DNA annealing inhibitors, primary screen, biochemical, FRET, single point, set 2; recombinant RAD52 DNA annealing, FRET fluorescence; DNA repair protein RAD52 homolog (Homo sapiens), P43351; inhibition, % at 18.7 µM; AID 651710, 2012; 360,000 compounds, 0.46% hits;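 active = every replicate showing at least 50% inhibition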
rRNA inh HTS: reduced GFP signal of wild-type E. coli, primary screen, bacterial rRNA inhibitor project, GFP/RFP fluorescence, OD600, single point; E. coli WT GFP vs humanized-ribosome RFP mutants, 24 h; stronger effect = lower value; DMSO median 0, no signal -100; GFP signal change (wild-type ribosome), % (no concentration beside the values); 350,000 compounds, 1.6% hits;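 active = significant combined selectivity score with lowered wild-type GFP, culture density cut under 30%, mutant RFP and density less affected; inactive = any of these conditions unmet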
RAD54 branch: inhibitors of human RAD54 branch migration, primary screen, biochemical, fluorescence, single point; RAD54 Holliday junction branch migration, FAM/BHQ fluorescence; inhibition, % at 10.4 µM; 360,000 compounds, 0.14% hits;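 active = mean normalized replicate activity at least 40 and at least half of replicates scoring 40 or more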;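 also: 0% = median of neutral control wells and 100% = median of positive control wells; inhibitors cause a drop in the FAM fluorescence signal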
Numbers without * were called inactive.

How did O=C(Cc1ccccc1)Nc1ccccc1N1CCN(c2ccccc2)CC1 do in these assays?
INS-1E GSIS act: 3; AF4-AF9 inh: -5; RAD52 anneal inh: -22; rRNA inh HTS: -23*; RAD54 branch: -3

Results for Cc1noc(C)c1NC(=O)N(C)C[C@@H]1OCCCC[C@@H](C)Oc2ccc(NC(=O)Nc3ccccc3)cc2C(=O)N([C@@H](C)CO)C[C@@H]1C ?
E-sel inducer: 0; INS-1E GSIS act: 6; rRNA inh HTS: 6; RAD54 branch: -14

Results for Cn1c(NC(=O)c2ccccc2F)cc(=O)n(C)c1=O ?
E-sel inducer: 0; INS-1E GSIS act: 0; AF4-AF9 inh: -10; RAD52 anneal inh: -20; rRNA inh HTS: 2; RAD54 branch: -20

Results for C[C@@H]1CN([C@H](C)CO)C(=O)c2cccc(NC(=O)Nc3ccccc3)c2O[C@@H]1CN(C)S(=O)(=O)c1ccccc1 ?
E-sel inducer: 255*; INS-1E GSIS act: 3; AF4-AF9 inh: -2; RAD52 anneal inh: 4; rRNA inh HTS: 2; RAD54 branch: -2

What do the screens show for `COC(=O)C[C@H]1CC[C@H](NS(=O)(=O)c2ccccc2F)[C@H](CO)O1`?
E-sel inducer: -1; INS-1E GSIS act: 6; AF4-AF9 inh: 0; RAD52 anneal inh: -8; rRNA inh HTS: 1; RAD54 branch: 0

What do the screens show for `O=C(O)C[C@H]1C[C@@H]2c3cc(NC(=O)C4CCOCC4)ccc3O[C@@H]2[C@@H](CO)O1`?
E-sel inducer: 0; INS-1E GSIS act: 12; rRNA inh HTS: 2; RAD54 branch: -5

Results for Cc1ccc(S(=O)(=O)Nc2cccc3c2O[C@H](CN(C)C(=O)Nc2c(C)noc2C)[C@@H](C)CN([C@H](C)CO)C3=O)cc1 ?
E-sel inducer: 0; INS-1E GSIS act: -2; AF4-AF9 inh: -6; RAD52 anneal inh: 2; rRNA inh HTS: 2; RAD54 branch: 3

What do the screens show for `CC(C)(C)c1csc(NC(=O)c2cccs2)n1`?
RAD54 branch: -13

What do the screens show for `CCC(=O)N1CC(=O)N2[C@@H](CO)[C@@H](c3ccc(C#CC(C)C)cc3)[C@@H]2C1`?
E-sel inducer: 0; INS-1E GSIS act: 11; AF4-AF9 inh: -2; RAD52 anneal inh: -2; rRNA inh HTS: 1

What do the screens show for `COc1ccccc1N(C1=NCCCS1)S(=O)(=O)c1ccc(C(C)(C)C)cc1`?
E-sel inducer: 5; INS-1E GSIS act: -13; AF4-AF9 inh: 2; RAD52 anneal inh: -21; rRNA inh HTS: -16*

How did CCCc1ccc(C(=O)NNc2ccccc2F)cc1 do in these assays?
E-sel inducer: 55*; INS-1E GSIS act: 12; AF4-AF9 inh: 0; RAD52 anneal inh: -7; rRNA inh HTS: -9

What do the screens show for `CC(Oc1ccc(S(=O)(=O)N2CCCC2)cc1[N+](=O)[O-])C(=O)N(C)c1ccccc1` (centres undefined)?
INS-1E GSIS act: 0; AF4-AF9 inh: 1; RAD52 anneal inh: -15; rRNA inh HTS: 9; RAD54 branch: 0

Results for COCCOc1ccc(C(F)(F)F)cc1NC(=O)c1ccccc1F ?
INS-1E GSIS act: 50*

What do the screens show for `COC(=O)C1=C(C)N(Cc2ccc(C(F)(F)F)cc2)C(=NCc2ccccc2)NC1c1ccc(C(F)(F)F)cc1` (centres undefined)?
E-sel inducer: 0; INS-1E GSIS act: 460*; AF4-AF9 inh: 9; RAD52 anneal inh: -10; rRNA inh HTS: -54

What do the screens show for `C[C@@H]1CCCCO[C@H](CN(C)Cc2ccc(C(=O)Nc3ccccc3N)cc2)[C@@H](C)CN([C@H](C)CO)C(=O)c2cc(N(C)C)ccc2O1`?
INS-1E GSIS act: 6; rRNA inh HTS: -1

What do the screens show for `CCOC(=O)c1cc2sccc2n1CC(=O)N1c2ccccc2CC1C` (centres undefined)?
INS-1E GSIS act: 472*

How did CNC(=O)C[C@@H]1CC[C@H]2[C@H](COc3ccc(NC(=O)Nc4ccccc4)cc3C(=O)N2C)O1 do in these assays?
E-sel inducer: 0; INS-1E GSIS act: 0; AF4-AF9 inh: -2; RAD52 anneal inh: 1; rRNA inh HTS: -1; RAD54 branch: -12

How did Cc1nn(C)c(C(=O)Nc2ccn(C34CC5CC(CC(C5)C3)C4)n2)c1[N+](=O)[O-] do in these assays?
E-sel inducer: -2; INS-1E GSIS act: -24; AF4-AF9 inh: 13; RAD52 anneal inh: -11; rRNA inh HTS: -32*

How did C[C@H](CO)N1C[C@H](C)[C@@H](CN(C)C)Oc2ccc(NC(=O)c3ccncc3)cc2C1=O do in these assays?
INS-1E GSIS act: -3; AF4-AF9 inh: -3; RAD52 anneal inh: 0; rRNA inh HTS: 4; RAD54 branch: -12

How did Cc1ccc(/C=N/NC(=O)C[n+]2ccccc2)o1 do in these assays?
E-sel inducer: 3; INS-1E GSIS act: 2; AF4-AF9 inh: -1; RAD52 anneal inh: -4; rRNA inh HTS: 17

How did COc1ccc(NC(=O)c2cc(-c3cccs3)on2)c(OC)c1 do in these assays?
E-sel inducer: 60*; INS-1E GSIS act: -1; AF4-AF9 inh: 34*; RAD52 anneal inh: -5; rRNA inh HTS: 7; RAD54 branch: 0

What do the screens show for `Cc1ccsc1C(=O)C1CCCN(Cc2cn(C)nc2-c2ccccc2)C1` (centres undefined)?
E-sel inducer: 14; INS-1E GSIS act: 6; AF4-AF9 inh: inconclusive; RAD52 anneal inh: -9; rRNA inh HTS: 0

Results for O=C1NC(=S)S/C1=C\C=C\c1ccc([N+](=O)[O-])o1 ?
E-sel inducer: 248*; INS-1E GSIS act: -63; AF4-AF9 inh: 7; RAD52 anneal inh: -7; rRNA inh HTS: -60; RAD54 branch: 5

How did CC(=O)N(C)C[C@H]1Oc2cc(-c3ccccc3)ccc2S(=O)(=O)N([C@@H](C)CO)C[C@H]1C do in these assays?
E-sel inducer: 1; INS-1E GSIS act: 16; AF4-AF9 inh: 0; RAD52 anneal inh: -13; rRNA inh HTS: -2; RAD54 branch: -4

What do the screens show for `C[C@@H]1CN([C@@H](C)CO)C(=O)c2cccc(NC(=O)C3CC3)c2O[C@H]1CN(C)Cc1ccccc1`?
E-sel inducer: 52*; INS-1E GSIS act: 4; AF4-AF9 inh: 1; RAD52 anneal inh: 0; rRNA inh HTS: -3; RAD54 branch: -12

What do the screens show for `Nc1c(C(=O)OCC(=O)NCc2ccccc2)[nH]c(=O)[nH]c1=O`?
E-sel inducer: 0; INS-1E GSIS act: 7; AF4-AF9 inh: 38*; RAD52 anneal inh: -6; rRNA inh HTS: 15; RAD54 branch: 0
